The entries come from a sample that favours hits as a whole.
ABCG2 block = blocks JC-1 efflux by human ABCG2 transporter; Q9UNQ0; IgMXP3 cells, flow cytometry; inhibition, % at 6.6 µM; 190,000 compounds, 0.1% hits;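 active means inhibition above 80%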
Target sequence (Q9UNQ0 whole entry, looked up): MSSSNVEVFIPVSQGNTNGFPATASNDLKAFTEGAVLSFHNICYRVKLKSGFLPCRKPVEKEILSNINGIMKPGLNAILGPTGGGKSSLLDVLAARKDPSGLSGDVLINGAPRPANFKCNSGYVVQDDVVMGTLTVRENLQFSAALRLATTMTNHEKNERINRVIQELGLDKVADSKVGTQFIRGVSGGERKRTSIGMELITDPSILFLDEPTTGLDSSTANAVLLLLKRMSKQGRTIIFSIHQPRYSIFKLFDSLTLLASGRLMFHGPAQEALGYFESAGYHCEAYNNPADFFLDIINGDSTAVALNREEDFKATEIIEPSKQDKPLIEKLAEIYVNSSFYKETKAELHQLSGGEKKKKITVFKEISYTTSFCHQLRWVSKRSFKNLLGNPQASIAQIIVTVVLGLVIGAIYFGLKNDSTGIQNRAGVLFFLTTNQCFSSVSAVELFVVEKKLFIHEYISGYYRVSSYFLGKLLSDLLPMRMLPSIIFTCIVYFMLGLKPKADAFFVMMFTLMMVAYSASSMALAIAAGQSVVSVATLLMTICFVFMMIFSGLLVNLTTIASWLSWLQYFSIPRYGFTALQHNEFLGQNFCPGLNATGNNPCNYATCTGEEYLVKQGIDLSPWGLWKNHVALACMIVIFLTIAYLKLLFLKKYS
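Assay system – ABCG2 IgMXP3 and barcoded ABCB1 CCRF-Adr cell mix · Input – 3 million cells/mL in well · Reagent – JC-1 fluorescent substrate · Compound – single test compound dose, 6.6 µM final · Timing – 10 min exposure at 25 °C with rotation, no wash · Detection – flow cytometry of retained JC-1 fluorescence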
ROMK mod = modulators of human ROMK potassium channel; P48048; Tet-inducible ROMK, thallium flux fluorescence; actives lie on both sides; B-score at 10 µM; 130,000 compounds, 2% hits;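 active means signal ratio slope over the read window, or its plate-corrected B-score, at least 3 SD from the plate mean, either direction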;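 further: B-score of the F/F0 ratio slope over 7 to 12 s after thallium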
TRPML3 ag = agonists of human TRPML3 channel. Q8TDD5. HEK293 TRPML3-YFP, Fluo-8 calcium fluorescence; 100% = the carbachol control signal. activation, % at 3 µM. 220,000 compounds, 0.29% hits;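 active means activation above its plate's cutoff, the mean activation of the plate's test wells plus 3 SD, cut at about 12% in these data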
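Material: HEK293 cells stably carrying human TRPML3-YFP; compound dosing: single dose, 3 µM final nominal compound, 0.3% DMSO final; incubation: 1-h 37 °C dye load, 5-s basal, 120-s post-compound reads; technique: Fluo-8 intracellular calcium fluorescence, excitation 470-495 nm, emission 515-575 nm; read-out basis: percent activation from peak-to-basal fluorescence ratio, scaled between DMSO and carbachol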
ABCB1 block = human ABCB1 inhibition, ABCG2 as counter-screen | CCRF-Adr cells, JC-1 efflux, flow cytometry | inhibition, % at 6.6 µM | 190,000 compounds, 0.067% hits; in the data active means inhibition above about 40%;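 further: higher value means more JC-1 retained so stronger ABCB1 efflux block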
Calb biofilm kill = mixtures killing C. albicans biofilm; C. albicans biofilm persisters + clotrimazole, fluorescence viability; primary screen in compound mixtures of four per well; inhibition, % at 7.6 µM; 120,000 compounds, 0.02% hits; AID 1242;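 active means inhibition above 30.3% in the primary screen of four-compound pools, then above 30% when the compound was retested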;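 further: compounds exposed to preformed 24 h biofilms for 48 h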
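System: C. albicans CAF4-2 wild-type biofilms; Medium: RPMI/MOPS medium, pH 7.0; Reagent: Clotrimazole, 50 µg/mL; Times: biofilm formation 24 h, compound exposure 48 h, 37 °C; Detection: 2-h Alamar Blue fluorescence, 535/590 nm excitation/emission; Evaluation: percent inhibition of biofilm viability.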
zfTRPN1 agonist = activates the zebrafish TRPN1 channel | activation, % at 3 µM | HEK293 zebrafish TRPN1-YFP, Fluo-8 calcium fluorescence; 100% = response to 87 µM carbachol | 220,000 compounds, 0.18% hits;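 active means activation above its plate's cutoff, the mean activation of test wells on that plate plus 3 SD, cut at about 19% in these data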
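Control set: carbachol 87 µM as high control, DMSO as low control; system: HEK293 stable line with zebrafish TRPN1-YFP; read-out: % activation versus carbachol response; detection: intracellular calcium fluorescence with Fluo-8; doses: single test compound dose, 3 µM nominal, 0.3% DMSO; schedule: dye 1 h 37 °C plus 30 min RT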
ROMK hit retest = human ROMK channel modulation, retest confirmation. shares compounds with ROMK mod. ROMK thallium flux, fluorescence ratio; stronger effect = lower value. normalized thallium flux (F/F0 slope) at 10 µM. 3,000 compounds, 54% hits. AID 1917;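 active means Flux at 10 µM at least 3 SD below or above vehicle control mean in one or both replicates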
Of the large screens only hits and unclear results are named; the others gave an inactive call (follow-up assays come after a bar, where shown).

Cc1nc(N)nc(N)c1/C=C/C(C)(C)c1ccc(Cl)cc1	ROMK mod -3.8 | ROMK hit retest 0.064
Oc1c(C=NCc2ccc(F)cc2)[nH]c2ccc(Br)c(Cl)c12	ROMK mod -5.2 (no result: Calb biofilm kill) | ROMK hit retest 0.047
CCCCOc1c(Br)cc(/C=N/O)cc1OCC	none
O=C(Cn1c(=O)n(CCc2c[nH]c3ccccc23)c(=O)c2cccnc21)Nc1ccccc1F	ROMK mod 2.8 | ROMK hit retest inactive
Cc1ccc(Cl)c2c1=NC(=O)C=2c1[nH]c(=S)[nH]c1O	ROMK mod -2.4 | ROMK hit retest 0.054
CNC(=O)c1ccccc1NC(=O)c1cccc(S(=O)(=O)N2CCC(C)CC2)c1	none (no result: ROMK mod, Calb biofilm kill)
COc1ccc2[nH]c(-c3cccc(F)c3)cc(=O)c2c1	ROMK mod 4 | ROMK hit retest inactive
Cc1ccc(C(=O)O)cc1N=Cc1cc(Br)cc(Br)c1O	ROMK mod 5.1 | ROMK hit retest 0.11
O=C(Cc1ccccc1)NNc1c2ccccc2nc2ccccc12	none
CC1CCN(C(=O)c2ccc(CNc3c(N4CCCC4)c(=O)c3=O)cc2)CC1	none (no result: ABCG2 block, ABCB1 block)
O=C(NC(Nc1ncc(S(=O)(=O)c2ccc([N+](=O)[O-])cc2)s1)(C(F)(F)F)C(F)(F)F)c1ccc(Cl)cc1	ROMK mod -3 (no result: Calb biofilm kill) | ROMK hit retest inactive
COc1cccc(-c2csc(N3CCN(C(=O)Nc4ccc(F)cc4)CC3)n2)c1	none
Cc1cc(C)c2[nH]c(=O)c(CN(Cc3ccc4c(c3)OCO4)Cc3nnnn3C3CCCC3)cc2c1	ROMK mod -3.2 (no result: Calb biofilm kill) | ROMK hit retest inconclusive
C=CCCC(=O)Nc1ccc(Br)cn1	ROMK mod 2.5 | ROMK hit retest inactive
Cc1ccc(NS(=O)(=O)c2ccc(Br)s2)nc1	none
CCC[N+](CC#Cc1ccccc1)(CCC)CC(=O)c1ccc(Cl)cc1	ROMK mod -3 | ROMK hit retest 0.063
Cc1ccc2[nH]c(-c3cccc(F)c3)cc(=O)c2c1	ROMK mod 3.1 | ROMK hit retest inactive
O=C(Nc1cccnc1Oc1ccc(Cl)cc1)c1cccc2ccccc12	none (no result: ABCG2 block, ROMK mod, ABCB1 block)
Cc1nc2ccccc2c(=O)n1/N=C/c1ccc2ccccc2c1O	none (no result: ABCG2 block, ROMK mod, ABCB1 block) | ROMK hit retest inactive
Cc1ccccc1-n1ncc(C(C)NC(=O)c2ccco2)c1C (centres undefined)	none (no result: ROMK mod)
CCOC(=O)c1cc(-c2ccccc2)n(CC(=O)Nc2ccc(OC)c(OC)c2)c1C	none
Cc1cc2c(ccc3c2no[n+]3[O-])nn1	ROMK mod 2.7 (no result: Calb biofilm kill) | ROMK hit retest inactive
Cc1occc1C(=O)NC1CCCCCC1	ROMK mod 3.1 (no result: Calb biofilm kill) | ROMK hit retest inactive
Cc1ccc(S(=O)(=O)NC(=O)NCCc2ccccc2)cc1	none
CC(C(=O)c1ccc(-c2ccccc2)cc1)[n+]1cccc(NC(=O)c2ccccc2)c1 (centres undefined)	ROMK mod -4.9 (no result: ABCG2 block, ABCB1 block) | ROMK hit retest 0.057
CCCCOc1ccc(CSCCN)cc1Cl	ROMK mod -3.2 (no result: ABCG2 block, ABCB1 block) | ROMK hit retest inconclusive
O=C(NCc1nnc(SCc2ccc(F)cc2)n1-c1ccccc1)C12CC3CC(CC(C3)C1)C2	ROMK mod -2.5 | ROMK hit retest 0.056
Cc1ccc(CN=Cc2[nH]c3ccc(Br)c(Cl)c3c2O)cc1	ROMK mod -3.2 (no result: Calb biofilm kill) | ROMK hit retest 0.045
CC1CCN(S(=O)(=O)c2cccc(C(=O)N(Cc3ccccc3)c3ccccn3)c2)CC1	ROMK mod -4 | ROMK hit retest 0.062
CCOC(=O)c1c(C)n(-c2ccc(C)cc2)c2ccc(OCC(O)CNCCCO)cc12 (centres undefined)	ROMK mod -3.6 | ROMK hit retest 0.053

Assay outcomes (PubChem)
